The list is not random: actives were taken first. Their share in the collection is about 3.1%.
EWS-Fli block – blocks EWS/Fli oncoprotein-driven transcription; A673 NR0B1-luciferase reporter, viability-normalised; inhibition, % at 12.6 µM; actives 0.67% (n = 350,000);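 active = mean inhibition of at least 50% after viability correction, with every replicate also passing that limit; inconclusive = mean reaches 50% but only one of two replicates passes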;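 also: firefly luciferase signal divided by Alamar Blue viability fluorescence both relative to DMSO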
HIV Env fusion – inhibitors of HIV Env-mediated cell fusion. HeLa-JRFL Env/CEM21 cell fusion, luciferase. inhibition, % at 12.3 µM. actives 1.1% (n = 360,000);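 active = mean replicate inhibition score of at least 50 and every replicate individually at or above 50; inconclusive = only one of the two criteria met; inactive = mean below 50 and not all replicates reaching 50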;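 also: 0% = plate neutral controls and 100% = maraviroc near 300 nM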
FGF22 binding – FGF22 (human) thermal shift binding | recombinant FGF22 thermal shift, SYPRO orange fluorescence; percent of sucrose octasulfate shift, DMSO zero | activity (Tm shift, normalised), % at 9.99 µM | actives 1.5% (n = 340,000) | AID 651658;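 active = mean Tm shift, scaled 0 neutral to 100 positive control, at about 1.3% or above, every replicate too, limit read from the data; inconclusive = no clear call, values can overlap the other calls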
Target sequence (Q9HCT0 whole entry, looked up): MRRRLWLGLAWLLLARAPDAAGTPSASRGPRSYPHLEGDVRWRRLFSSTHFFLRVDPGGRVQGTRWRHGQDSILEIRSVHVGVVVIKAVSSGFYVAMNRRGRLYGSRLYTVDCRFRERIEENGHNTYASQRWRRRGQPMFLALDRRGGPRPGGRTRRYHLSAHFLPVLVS
PGC1a acetyl inh – lowers PGC1a acetylation signal in U2OS cells | actives 0.17% (n = 350,000) | AID 651687 | inhibition, % at 15.6 µM | AlphaScreen anti-acetyl-lysine; with virally co-expressed GCN5 acetyltransferase;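 active = every replicate shows inhibition of at least 40%; inconclusive = mean inhibition at least 40% but some replicate below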;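 also: 0% = neutral control wells and 100% = positive control wells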
FN deposition inh – fibronectin deposition inhibition; AID 743247; actives 0.086% (n = 350,000); AH1F fibroblasts, Alexa488-fibronectin deposition fluorescence, overnight; inhibition, % at 12.6 µM;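 active = mean inhibition across replicates of 30% or more, regardless of how many single replicates reach that level; inconclusive = mean under 30% yet at least half of replicates reach 30%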;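 also: positive control wells lacked labelled fibronectin entirely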
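Measured by – fluorescence 485/525 nm · System – AH1F fibroblast monolayer, labelled fibronectin deposition · Amount – 10000 cells per well · Buffer or medium – serum-reduced DMEM (2% serum) · Doses – single dose, pinned · Also added – fluorescent fibronectin at 24 nM final · Schedule – 1 h cell attachment, overnight exposure to compound and label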
PAX8 reporter – lowers PAX8-driven luciferase in RMG-I cells; RMG-I TPO-luciferase reporter, SteadyGlo, 24 h; inhibition, % at 12.6 µM; actives 1.2% (n = 360,000); AID 652154;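 active = mean replicate inhibition at least 60% with every replicate also reaching 60%; inconclusive = only one of the two criteria is met; inactive = mean below 60% and not all replicates reaching 60%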;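 also: luciferase light reporting Pax8 driven TPO promoter activity; plate controls were median of neutral control wells for no effect and mitoxantrone controls for full effect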
C2C12 COX5a inh – reduces COX5a expression driven by PGC-1a in C2C12 myotubes; AID 743461; C2C12 myotubes PGC-1a adenovirus, COX5a qPCR; 45 tested, under 10 active; shares compounds with PGC1a acetyl inh; maximal activity, %;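 active = fitted dose curve reaching 40% activity at or below the highest valid dose tested; inconclusive = flat fit between 30% and 70%, or an unusable fit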
AID743468 – change in PGC-1a target gene PDK4 expression, dose response, C2C12 myotubes, RT-qPCR, cherry-pick; shares compounds with PGC1a acetyl inh; PGC-1a adenovirus, PDK4 mRNA qPCR; PDK4 expression increase, % at 19.5 µM; 45 tested, under 10 active; AID 743468;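 active = fitted curve reaching a 40% PDK4 expression rise at or below the top valid tested dose; inconclusive = no clear call, values can overlap the other calls; inactive = the rest, including shifts the wrong way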
Numbers without * were called inactive; ? = inconclusive; . = not tested or not shown; [ ] = remark or other dose.

SMILES	EWS-Fli block	HIV Env fusion	FGF22 binding	PGC1a acetyl inh	FN deposition inh	PAX8 reporter	C2C12 COX5a inh	AID743468
NC(=O)c1ncn([C@@H]2O[C@H](CO)[C@@H](O)[C@H]2O)n1	-39	.	0	4	0	-15	.	.
CS(=O)c1nc(-c2ccc(Br)cc2)cc(-c2ccccc2)c1C#N (stereo unspecified)	16	.	0	91*	.	.	-38	11
CC(C)CCNC(=O)c1cccc(S(=O)(=O)N2CCc3ccccc32)c1	.	0	.	-4	11	17	.	.
O=c1cc(CSc2ccccn2)[nH]c(=O)[nH]1	.	.	.	?	.	.	-27	-6
Cc1cc2c(c(/C=C/C(=O)c3ccccc3)c1)OC1(C=C2)Oc2ccccc2C(=O)N1C (stereo unspecified)	43	-299	0	50*	-2	11	-44	-53
c1ccc(Cn2cnc3ccccc32)cc1	.	.	.	1	.	.	.	.
Cc1ccc(C)c2c1CCC(=Cc1ccccc1[N+](=O)[O-])C2=O	4	16	0	.	-1	13	.	.
CCN1CCN(Cc2ccc(NC(=O)c3cc(NC(=O)c4cncc(-c5ccc(C#N)cc5)c4)cc(OC)c3)cc2C(F)(F)F)CC1	48	4	0	86*	10	108*	-46	1
COc1ccc(C#Cc2cnc3c(c2)C(=O)N([C@@H](C)CO)C[C@@H](C)[C@@H](CN(C)C(C)=O)O3)cc1	-16	.	0	12	5	7	.	.
C[C@H]1CN([C@@H](C)CO)C(=O)c2cc(NC(=O)Nc3ccc(F)cc3)ccc2O[C@H]1CN(C)C(=O)Nc1cccc2ccccc12	1	.	0	0	-3	-9	.	.
O=C(C[C@H]1CC[C@@H](NC(=O)c2ccccc2)[C@H](CO)O1)Nc1ccc(-c2ccccc2)cc1	-7	-1[16.7 µM]	0	44*	0	7	-29	-29
COc1ccc(NC(=O)N(C)C[C@H]2Oc3ccc(NC(=O)NC(C)C)cc3CC(=O)N([C@@H](C)CO)C[C@H]2C)cc1	2	32[16.7 µM]	0	11	2	5	.	.
Cc1nc2ccccn2c1C(=O)/C=C/c1ccc(F)cc1	.	.	.	?	.	.	-23	6
Cn1c(CCN2CCCCC2)nc2cc(NS(=O)(=O)c3ccccc3)ccc21	.	-2	.	-64	-2	.	.	.
CC(C)NC(=O)N[C@@H]1CC[C@@H](CCNS(=O)(=O)c2ccc(F)cc2)O[C@H]1CO	3	1[16.7 µM]	0	-5	.	10	.	.
Cc1cccc(NC(=O)CNC(=O)Cn2ncc(Cl)c(Cl)c2=O)c1C	.	.	.	?	.	.	-39	26
C=CCNC(=O)CCc1nnc(C2(c3ccc(Cl)cc3)CCC2)o1	-89	-10	0	.	-4	-94	.	.
O=C(Nc1ccc(C(F)(F)F)cc1)N1C[C@@H]2N[C@H](C1)C2c1ccc(-c2ccccc2)cc1 (stereo partly specified)	-9	.	.	?	-10	108*	-43	-24
Nc1ncnc(NCc2ccc(F)cc2)c1[N+](=O)[O-]	-2	45	1	50*	11	-19	-25	32

Screening data as filed in PubChem BioAssay.
